# Reference: ChEMBL document CHEMBL4041530, “Development of spiroguanidine-derived α7 neuronal nicotinic receptor partial agonists” (Bioorg Med Chem Lett, 2017)
# Organism: Homo sapiens
# Experiment: Selectivity ratio of IC50 for 5-HT3A receptor (unknown origin) to EC50 for alpha7 nAChR (unknown origin) expressed in HEK293 cells
# Assay type: cell-based
# Procedure, shortened: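 Selectivity ratio calculated as 5-HT3A IC50 (FLIPR Ca2+ antagonist assay) divided by α7 EC50 (FLIPR Ca2+ agonist assay).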
row,SMILES,Ratio IC50/EC50
1,Clc1ccc2nc(NC3=NCC4(CN5CCC4CC5)N3)sc2n1 (racemic),570
2,CCN1C(Nc2nc3ccc(OC)cc3s2)=NCC12CN1CCC2CC1 (racemic),> 1
3,c1ccc2nc(NC3=NCC4(CN5CCC4CC5)N3)cnc2c1 (racemic),2.9
4,c1cn(-c2cc(NC3=NCC4(CN5CCC4CC5)N3)ncn2)cn1 (racemic),460
5,Clc1cnc(NC2=NCC3(CN4CCC3CC4)N2)nc1 (racemic),2.1

# Biological target: T1, 5-hydroxytryptamine receptor 3A (Homo sapiens, UniProt P46098)
# T1 sequence (P46098 whole entry): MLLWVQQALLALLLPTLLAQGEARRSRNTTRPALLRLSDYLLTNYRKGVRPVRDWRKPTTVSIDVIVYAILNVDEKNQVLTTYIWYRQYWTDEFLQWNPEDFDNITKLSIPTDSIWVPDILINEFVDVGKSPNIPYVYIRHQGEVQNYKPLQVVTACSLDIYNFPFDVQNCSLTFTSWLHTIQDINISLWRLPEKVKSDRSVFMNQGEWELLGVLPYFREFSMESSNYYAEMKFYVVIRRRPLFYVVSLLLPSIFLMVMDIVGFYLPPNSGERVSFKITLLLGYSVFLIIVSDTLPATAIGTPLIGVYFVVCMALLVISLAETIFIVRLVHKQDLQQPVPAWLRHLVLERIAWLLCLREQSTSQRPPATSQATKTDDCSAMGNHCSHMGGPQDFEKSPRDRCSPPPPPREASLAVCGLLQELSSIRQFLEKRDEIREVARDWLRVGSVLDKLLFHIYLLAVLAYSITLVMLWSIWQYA
# Experiment: Antagonist activity at 5-HT3A receptor (unknown origin) assessed as decrease in calcium influx by Fluo-4-AM dye based FLIPR assay
# Procedure, shortened: (§1)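 Ca2+-based fluorescence imaging plate reader screen, run as two assays: α7 nAChR agonism and 5-HT3A receptor antagonism. Number of determinations recorded per value.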
row,SMILES,IC50
1,Clc1ccc2nc(NC3=NCC4(CN5CCC4CC5)N3)sc2n1 (racemic),32000 nM
2,CCN1C(Nc2nc3ccc(OC)cc3s2)=NCC12CN1CCC2CC1 (racemic),> 12000 nM
3,c1ccc2nc(NC3=NCC4(CN5CCC4CC5)N3)cnc2c1 (racemic),1400 nM
4,c1cn(-c2cc(NC3=NCC4(CN5CCC4CC5)N3)ncn2)cn1 (racemic),6400 nM
5,Clc1cnc(NC2=NCC3(CN4CCC3CC4)N2)nc1 (racemic),620 nM

# Biological target: Neuronal acetylcholine receptor subunit alpha-7 (Homo sapiens, UniProt P36544)
# Experiment: Agonist activity at alpha7 nAChR (unknown origin) expressed in HEK293 cells assessed as increase in calcium influx by Fluo-4-AM dye based FLIPR assay
# Assay type: cell-based
# Procedure, shortened: as §1
# Neuronal acetylcholine receptor subunit alpha-7 (Homo sapiens, UniProt P36544), sequence (P36544 whole entry): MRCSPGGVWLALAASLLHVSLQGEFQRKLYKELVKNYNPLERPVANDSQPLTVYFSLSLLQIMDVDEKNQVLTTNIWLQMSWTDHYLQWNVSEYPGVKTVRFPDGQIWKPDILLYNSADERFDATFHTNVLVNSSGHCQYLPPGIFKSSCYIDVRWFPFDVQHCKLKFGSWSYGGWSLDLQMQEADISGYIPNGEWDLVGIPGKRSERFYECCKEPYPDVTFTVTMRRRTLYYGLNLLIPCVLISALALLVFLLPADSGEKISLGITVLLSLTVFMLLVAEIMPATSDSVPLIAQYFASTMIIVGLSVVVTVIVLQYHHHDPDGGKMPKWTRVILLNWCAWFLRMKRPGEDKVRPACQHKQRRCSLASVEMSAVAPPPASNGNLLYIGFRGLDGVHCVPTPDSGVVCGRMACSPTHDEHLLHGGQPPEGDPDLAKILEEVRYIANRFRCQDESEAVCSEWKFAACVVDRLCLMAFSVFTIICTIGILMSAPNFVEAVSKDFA
row,SMILES,EC50
1,Clc1ccc2nc(NC3=NCC4(CN5CCC4CC5)N3)sc2n1 (racemic),56 nM
2,CCN1C(Nc2nc3ccc(OC)cc3s2)=NCC12CN1CCC2CC1 (racemic),> 10000 nM
3,c1ccc2nc(NC3=NCC4(CN5CCC4CC5)N3)cnc2c1 (racemic),490 nM
4,c1cn(-c2cc(NC3=NCC4(CN5CCC4CC5)N3)ncn2)cn1 (racemic),140 nM
5,Clc1cnc(NC2=NCC3(CN4CCC3CC4)N2)nc1 (racemic),290 nM

# Biological target: Neuronal acetylcholine receptor subunit alpha-7 (Rattus norvegicus, UniProt Q05941)
# Experiment: Agonist activity at rat alpha7 nAChR expressed in HEK293 cells co-expressing human RIC-3 assessed as area under current curve at holding potential of -90 mV by whole-cell voltage clamp electrophysiology method
# Assay type: cell-based
# Procedure, shortened: (§2)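 Concentration-response patch-clamp electrophysiology in HEK-293 cells expressing rat α7 nAChR. EC50 is taken from response area. Efficacy is given as Ymax from both area and peak response.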
# Neuronal acetylcholine receptor subunit alpha-7 (Rattus norvegicus, UniProt Q05941), sequence (Q05941 whole entry): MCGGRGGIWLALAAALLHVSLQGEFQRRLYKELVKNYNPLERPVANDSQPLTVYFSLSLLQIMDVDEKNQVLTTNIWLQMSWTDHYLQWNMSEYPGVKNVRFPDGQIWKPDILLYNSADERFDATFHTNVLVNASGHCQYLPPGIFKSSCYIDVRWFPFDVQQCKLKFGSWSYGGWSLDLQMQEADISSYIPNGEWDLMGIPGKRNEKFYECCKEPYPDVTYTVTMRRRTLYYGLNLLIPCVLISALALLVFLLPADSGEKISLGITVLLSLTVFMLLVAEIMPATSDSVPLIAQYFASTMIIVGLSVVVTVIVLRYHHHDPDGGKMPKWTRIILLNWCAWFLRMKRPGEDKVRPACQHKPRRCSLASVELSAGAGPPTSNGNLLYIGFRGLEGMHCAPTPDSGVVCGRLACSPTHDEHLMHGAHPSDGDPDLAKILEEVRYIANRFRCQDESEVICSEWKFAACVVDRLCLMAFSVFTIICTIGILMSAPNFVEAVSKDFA
row,SMILES,EC50
1,Clc1cnc(NC2=NCC3(CN4CCC3CC4)N2)nc1 (racemic),1100 nM

# Biological target: Neuronal acetylcholine receptor subunit alpha-7 (Rattus norvegicus) (UniProt Q05941)
# Experiment: Agonist activity at rat alpha7 nAChR expressed in HEK293 cells co-expressing human RIC-3 assessed as maximum peak current at 10 uM at holding potential of -90 mV by whole-cell voltage clamp electrophysiology method relative to acetylcholine
# Assay type: cell-based
# Procedure, shortened: as §2
# Neuronal acetylcholine receptor subunit alpha-7 (Rattus norvegicus), sequence (Q05941 whole entry): as above
row,SMILES,Emax
1,Clc1cnc(NC2=NCC3(CN4CCC3CC4)N2)nc1 (racemic),11%

# Biological target: Neuronal acetylcholine receptor subunit alpha-7 (Rattus norvegicus) (UniProt Q05941)
# Experiment: Agonist activity at rat alpha7 nAChR expressed in HEK293 cells co-expressing human RIC-3 assessed as area under current curve at 10 uM at holding potential of -90 mV by whole-cell voltage clamp electrophysiology method relative to acetylcholine
# Assay type: cell-based
# Procedure, shortened: as §2
row,SMILES,Emax
1,Clc1cnc(NC2=NCC3(CN4CCC3CC4)N2)nc1 (racemic),44%
